Screening data: PubChem, several laboratories
In the library only some 5.5% were active in any assay of this set; here they are far more common.
STAT3 blocker – IL-6 driven STAT3 reporter inhibitors, primary screen, U3A cells, luciferase, luminescence, MLSCN library. IL-6 STAT3-luciferase reporter; host cell line lacks STAT1. actives 0.89% (n = 190,000). inhibition, % at 5.5 µM;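 active = inhibition above the mean inhibition across all screened compounds plus 3 SD, cut at about 44% in these data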;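 note: 0% = DMSO only wells and 100% = 100 µM nifuroxazide control wells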
HSV augment – enhancers of HSV replication in host cells, fold increase, host cell viability. HSV replication augmentation in cells. maximum fold increase. actives 0.005% (n = 220,000); in the data active = maximum fold increase above about 1.5; inconclusive = no clear call, values can overlap the other calls; tested in PC3 cells
STAT3 act – IL-6 driven STAT3 reporter potentiators, primary screen, U3A cells, luciferase, luminescence, MLSCN library. IL-6 STAT3-luciferase reporter; 100% = signal with IL-6 EC80 alone. activation (% of control), % at 5.6 µM. actives 0.91% (n = 190,000);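 active = activation above the screen-wide mean of compound activation plus 3 SD, cut at about 130% in these data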;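 note: 0% = background luminescence of wells with medium and substrate only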
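Test system: Human STAT1-deficient U3A cells with stable STAT3-luciferase reporter | Also added: Interleukin-6, 33 ng/mL | Timing: Compound pre-incubation 1 h before IL-6, then 6 h stimulation at 37 °C | Technique: Luciferase reporter luminescence | Read-out: Percent of IL-6-only median luminescence | Benchmarks: IL-6-only wells as 100% reference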
STAT1 blocker – STAT1 signaling inhibitors, primary screen, cell-based, HTS, luciferase reporter | actives 0.35% (n = 200,000) | NIH 3T3 STAT1-luciferase reporter, IFN-gamma, luminescence | inhibition, % at 5.5 µM;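 active = inhibition above a set limit, the mean inhibition across all tested compounds plus 3 SD, cut at about 34% in these data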;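 note: 0% = IFN-gamma with DMSO and 100% = IFN-gamma with 300 µM nifuroxazide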
KCC2 mod – KCC2 cotransporter modulators, thallium flux, primary screen, cell-based, HEK293 KCC2, FluoZin-2 fluorescence, MLSMR | actives 2.2% (n = 190,000) | KCC2 cells, thallium flux FluoZin-2 fluorescence | AID 1456, 2008 | B-score of Tl+ flux slope (higher = more flux/activation; lower = inhibition) at 10 µM | Solute carrier family 12 member 5 (Homo sapiens), Q9H2X9;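 active = thallium flux slope and its plate-corrected score both differing from the plate sample mean at a set confidence after two filtering rounds, in either direction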;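 note: slope of fluorescence scaled to starting intensity during 10 to 20 s after thallium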
Target sequence (Q9H2X9 whole entry, looked up): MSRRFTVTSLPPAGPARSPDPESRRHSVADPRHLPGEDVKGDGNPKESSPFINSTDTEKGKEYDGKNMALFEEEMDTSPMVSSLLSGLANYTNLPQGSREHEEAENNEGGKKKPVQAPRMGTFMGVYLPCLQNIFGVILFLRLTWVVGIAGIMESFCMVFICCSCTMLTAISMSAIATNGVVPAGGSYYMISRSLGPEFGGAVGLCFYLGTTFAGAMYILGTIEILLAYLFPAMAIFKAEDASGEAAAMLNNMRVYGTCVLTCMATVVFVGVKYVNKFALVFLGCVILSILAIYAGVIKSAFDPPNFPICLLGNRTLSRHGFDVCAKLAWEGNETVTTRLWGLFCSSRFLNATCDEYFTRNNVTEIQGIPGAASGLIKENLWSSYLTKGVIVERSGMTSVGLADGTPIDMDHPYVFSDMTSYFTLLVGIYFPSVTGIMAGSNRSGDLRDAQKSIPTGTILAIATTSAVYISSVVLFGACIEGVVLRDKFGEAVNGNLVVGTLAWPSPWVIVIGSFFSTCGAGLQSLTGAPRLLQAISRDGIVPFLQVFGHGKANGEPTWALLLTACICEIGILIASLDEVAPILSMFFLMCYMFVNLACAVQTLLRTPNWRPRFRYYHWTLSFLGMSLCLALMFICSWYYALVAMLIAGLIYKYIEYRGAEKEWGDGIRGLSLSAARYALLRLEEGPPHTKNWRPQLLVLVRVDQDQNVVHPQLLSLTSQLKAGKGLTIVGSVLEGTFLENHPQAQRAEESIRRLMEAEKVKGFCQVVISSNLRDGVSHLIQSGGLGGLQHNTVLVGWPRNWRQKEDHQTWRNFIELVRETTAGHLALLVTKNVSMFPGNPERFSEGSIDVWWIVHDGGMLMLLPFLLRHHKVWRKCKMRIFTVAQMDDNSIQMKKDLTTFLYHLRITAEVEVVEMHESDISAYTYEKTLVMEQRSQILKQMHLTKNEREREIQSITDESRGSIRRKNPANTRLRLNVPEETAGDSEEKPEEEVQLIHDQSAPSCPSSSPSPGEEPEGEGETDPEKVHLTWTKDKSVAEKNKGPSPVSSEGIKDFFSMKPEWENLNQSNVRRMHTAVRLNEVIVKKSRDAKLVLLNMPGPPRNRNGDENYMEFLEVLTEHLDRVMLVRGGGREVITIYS
STAT1 act – STAT1 signaling activators, primary screen, cell-based, HTS, luciferase reporter; NIH 3T3 STAT1-luciferase reporter, IFN-gamma, luminescence; 100% = IFN-gamma alone, no compound; activation (% of control), % at 5.5 µM; actives 2.6% (n = 200,000); AID 932, 2007;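 active = activation above the screen-wide mean activation plus 3 SD, cut at about 130% in these data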;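 note: raw ratio to IFN-gamma control signal so 100% means no change and 0% no light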
KCC2 secondary – KCC2 modulators in sodium-free buffer, confirmation, cell-based, HEK293 KCC2, thallium flux, secondary assay; shares compounds with KCC2 mod; FluoZin2 fluorescence; hits give high values; normalised thallium flux (F/F0 slope) at 10 µM; actives 15% (n = 3,700); AID 1713, 2009;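 active = thallium flux slope above the same plate's solvent-only control mean plus 3 SD; inconclusive = the two replicate wells disagree; inactive = no significant difference from solvent-only control wells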
KCC2 bumet counter – thallium flux persisting under bumetanide in KCC2 cells, confirmation, counter-screen for KCC2 modulator project, cell-based, HEK293 KCC2, FluoZin2, secondary assay 3. shares compounds with KCC2 mod. normalized thallium flux at 10 µM. HEK293-KCC2 + bumetanide/ouabain; hits give high values. actives 49% (n = 3,700);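 active = thallium entry rate above the same plate's blocked-transporter control wells by more than 3 SD; inconclusive = the two repeat wells disagree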;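 note: raw slope of fluorescence over initial fluorescence between 10 and 20 s after thallium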
KCC2 sec2 – KCC2 modulators without ouabain present, confirmation, cell-based, HEK293 KCC2, thallium flux, FluoZin2, secondary assay 2 | AID 1715, 2009 | thallium flux FluoZin2 fluorescence; actives lie on both sides; F/F0 rise rate, 10–20 s post-thallium | actives 23% (n = 3,700) | normalized thallium flux at 10 µM | shares compounds with KCC2 mod;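 active = thallium flux slope more than 3 SD above or below the plate's solvent-only control mean, mostly below; inconclusive = the two repeat wells disagreed; inactive = no significant shift from solvent-only controls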;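 note: raw slope with 0.1% DMSO as baseline and bumetanide as block control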
HEK293 Tl flux – thallium flux modulation in parental HEK cells, confirmation, counter-screen for KCC2 modulator project, cell-based, counterscreen 1; HEK293 parental cells, thallium flux FluoZin2, ouabain; baseline-ratio fluorescence slope, 10–20 s after thallium; thallium flux rate (normalised fluorescence) at 10 µM; AID 1716, 2009; shares compounds with KCC2 mod; actives 46% (n = 3,700);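 active = thallium flux rate significantly above the same plate's solvent-only control wells, beyond their mean plus 3 SD; inconclusive = the two replicate wells gave conflicting results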
KCC2 retest ouab – KCC2 inhibitors and activators, ouabain retest, confirmation, HEK-KCC2 cells | shares compounds with KCC2 mod | HEK293-KCC2, thallium flux FluoZin2 fluorescence; bidirectional: low = inhibitor, high = activator | raw Tl+ flux slope (below DMSO = inhibition, above = activation) at 10 µM | actives 48% (n = 3,700);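 active = thallium flux slope beyond 3 SD from same-plate DMSO control mean in most replicates, usually higher, sometimes lower; inconclusive = repeat tests gave conflicting results; inactive = no significant difference from controls in most replicates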;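 note: slope of initial-normalized fluorescence between seconds 10 and 20 after thallium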
HEK293 Tl flux2 – native HEK Tl+ uptake effects, second counter-screen – HEK cells, counterscreen 2, counter-screen for KCC2 modulator project, confirmation; shares compounds with KCC2 mod; HEK293 parental, thallium flux FluoZin-2 fluorescence slope; thallium flux slope at 10 µM; actives 33% (n = 3,700); AID 1718, 2009;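 active = thallium flux slope above the same plate's solvent-control mean plus 3 SD in both duplicate wells; inconclusive = duplicate wells that disagreed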;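 note: run without ouabain in cells lacking the KCC2 cotransporter; slope of fluorescence scaled to its starting value between 10 and 20 s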
* hit, by the source's call; i = inactive; ? = inconclusive; . = no result given.

SMILES	STAT3 blocker	HSV augment	STAT3 act	STAT1 blocker	KCC2 mod	STAT1 act	KCC2 secondary	KCC2 bumet counter	KCC2 sec2	HEK293 Tl flux	KCC2 retest ouab	HEK293 Tl flux2
N#Cc1ccccc1S(=O)(=O)N1CCN(CC(O)c2ccccc2)CC1 (centres undefined)	7	i	95	-4	-0.18	102	.	.	.	.	.	.
c1ccc(-c2noc(C3CCC3)n2)nc1	.	i	.	.	-0.036	.	.	.	.	.	.	.
COc1ccc(N(C)C(=O)c2onc3c2CCCC3)cc1	9	i	95	-4	-1.1	104	.	.	.	.	.	.
CCOC(=O)Cc1csc(NC(=O)Cc2ccccc2)n1	6	i	96	3	-0.28	96	.	.	.	.	.	.
COC(=O)c1sc(NC(=S)NC(=O)c2ccccc2F)nc1C	-7	i	108	-32	36*	129*	0.0079	0.037*	?	0.033*	0.04*	0.022*
COc1ccc(C(=O)NC(=S)N(C)Cc2ccccc2)cc1Br	14	i	91	-3	11*	101	0.0079	0.019*	0.037	0.022*	0.044*	0.016*
Cc1ccc(NC(=O)COc2ccc(Br)cc2CO)cc1	13	i	90	-16	.	110	.	.	.	.	.	.
COc1ccc(Nc2nc3c(c(=O)n(C)c(=O)n3C)n2CCO)cc1	-4	i	107	2	0.33	99	.	.	.	.	.	.
COc1ccc(-c2csc(=Nc3c(C)n(C)n(-c4ccccc4)c3=O)n2C(C)(C)C)cc1	2	i	101	-5	-0.36	104	.	.	.	.	.	.
COc1ccc(/C=N/NC(=O)c2ccccc2NC(=O)c2ccco2)c(OC)c1	.	i	.	.	0.2	.	.	.	.	.	.	.
C/C(=N\NC(=S)NCc1ccccc1)c1ccc(Cl)s1	-4	i	111	-1	10*	100	0.0097	0.017*	0.034	?	0.026*	0.012
Cn1c(SCc2cc([N+](=O)[O-])cc3c2OCOC3)nnc1-c1ccccn1	2	i	100	1	-0.25	98	.	.	.	.	.	.
CN(CC(=O)Nc1cc(S(=O)(=O)N2CCCC2)ccc1Cl)Cc1cccs1	.	i	.	.	-5.3*	.	?	0.0047	0.032	0.0034	0.014*	0.011
CC(C)Cn1c(-c2nn(C)cc2Cl)n[nH]c1=S	15	i	90	0	-0.047	100	.	.	.	.	.	.
